Experimental data as given in ChEMBL document CHEMBL1156207, “Synthesis of mono-carbonyl analogues of curcumin and their effects on inhibition of cytokine release in LPS-stimulated RAW 264.7 macrophages” (Bioorg Med Chem, 2010).
The source made the active and inactive calls. The rule behind the calls is not given here.

Assays:
[1] = test system: RAW264.7; experiment: Antiinflammatory activity against LPS-stimulated mouse RAW264.7 cells assessed as inhibition of TNFalpha accumulation at 10 uM pretreated for 2 hrs before LPS challenge after 22 hrs by ELISA relative to control; type: functional
Procedure, shortened: (§1)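 RAW 264.7 cells plated at 4.0 × 10⁵/plate at 37 °C, 5% CO₂, pretreated 2 h with compound or vehicle, then LPS added for 22 h. Secreted cytokine in media measured by ELISA and normalized to total protein of lysed cell pellets from parallel plates. Expressed as percent of LPS control; mean with SE from 3–5 independent experiments.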

[2] = test system: RAW264.7; experiment: Antiinflammatory activity against LPS-stimulated mouse RAW264.7 cells assessed as inhibition of IL-6 accumulation at 10 uM pretreated for 2 hrs before LPS challenge after 22 hrs by ELISA relative to control; type: functional; design: Activity: scale not given: the % may be the effect or the level left; procedure, shortened: as §1
[3] = test system: RAW264.7; experiment: Cytotoxicity against LPS-stimulated mouse RAW264.7 cells at 10 uM pretreated for 2 hrs before LPS challenge after 22 hrs; type: cell-based; conditions: raw264.7, 22 h
[4] = test system: RAW264.7; experiment: Antiinflammatory activity against LPS-stimulated mouse RAW264.7 cells assessed as inhibition of TNFalpha accumulation pretreated for 2 hrs before LPS challenge after 22 hrs by ELISA relative to control; type: functional, cell-based
Procedure, shortened: (§2)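 Macrophages plated overnight at 4.0 × 10⁶/plate at 37 °C, 5% CO₂, and pretreated 2 h with compound at 1, 2.5, 5.0 and 10 (concentration series), then stimulated with LPS for 22 h. Cytokine in culture media quantified by ELISA and normalized to total cellular protein, measured after lysis in Tris–NP40–SDS buffer and protein assay.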

[5] = test system: RAW264.7; experiment: Antiinflammatory activity against LPS-stimulated mouse RAW264.7 cells assessed as inhibition of IL-6 accumulation pretreated for 2 hrs before LPS challenge after 22 hrs by ELISA relative to control; type: functional, cell-based; procedure, shortened: as §2

Row | Compound | Activity [1] | Activity [2] | also measured
1 | Cc1ccc(/C=C/C(=O)/C=C/c2ccc(C)cc2C)c(C)c1 | Active | 60% | 
2 | COc1cc(OC)c(/C=C/C(=O)/C=C/c2c(OC)cc(OC)cc2OC)c(OC)c1 | Active | 60% | 
3 | O=C(/C=C/c1ccccc1C(=O)O)/C=C/c1ccccc1C(=O)O | inactive | inactive | 
4 | Cc1ccc(/C=C2\CCC/C(=C\c3ccc(C)cc3C)C2=O)c(C)c1 | inactive | inactive | 
5 | O=C1/C(=C/c2cc(F)ccc2F)CC/C1=C\c1cc(F)ccc1F | inactive | inactive | 
6 | O=C1/C(=C/c2cccc(Cl)c2Cl)CCC/C1=C\c1cccc(Cl)c1Cl | inactive | inactive | 
7 | O=C1/C(=C/c2c(F)cccc2F)CCC/C1=C\c1c(F)cccc1F | inactive | inactive | 
8 | Cc1ccc(/C=C2\CC/C(=C\c3ccc(C)cc3C)C2=O)c(C)c1 | Active | inactive | 
9 | O=C1/C(=C/c2ccc(Cl)cc2Cl)CC/C1=C\c1ccc(Cl)cc1Cl | inactive | inactive | 
10 | COc1cc(OC)c(/C=C2\CCC/C(=C\c3c(OC)cc(OC)cc3OC)C2=O)c(OC)c1 | Active | 60% | 
11 | O=C1/C(=C\c2ccccc2C(=O)O)CCC/C1=C\c1ccccc1C(=O)O | inactive | inactive | 
12 | O=C1/C(=C/c2ccc(Cl)cc2Cl)CCC/C1=C\c1ccc(Cl)cc1Cl | inactive | inactive | 
13 | COc1ccc(/C=C2\CC/C(=C\c3ccc(OC)cc3OC)C2=O)c(OC)c1 | inactive | 60% | 
14 | COc1ccc(/C=C2\CCC/C(=C\c3ccc(OC)cc3OC)C2=O)c(OC)c1 | inactive | inactive | 
15 | COc1ccc(/C=C/C(=O)/C=C/c2ccc(OC)cc2OC)c(OC)c1 | Active | 60% | 
16 | O=C1/C(=C/c2cc(F)ccc2F)CCC/C1=C\c1cc(F)ccc1F | inactive | inactive | 
17 | O=C(/C=C/c1c(F)cccc1F)/C=C/c1c(F)cccc1F | Active | 60% | Activity [3]: Non-toxic; inhibition [4]: Dose-dependent effect; inhibition [5]: Dose-dependent effect
18 | O=C(/C=C/c1cc(F)ccc1F)/C=C/c1cc(F)ccc1F | inactive | inactive | 
19 | O=C1/C(=C/c2cccc(Cl)c2Cl)CC/C1=C\c1cccc(Cl)c1Cl | inactive | inactive | 
20 | COc1cc(OC)c(/C=C2\CC/C(=C\c3c(OC)cc(OC)cc3OC)C2=O)c(OC)c1 | inactive | inactive | 
21 | O=C1/C(=C/c2ccccc2C(=O)O)CC/C1=C\c1ccccc1C(=O)O | inactive | 60% | 
22 | O=C1/C(=C/c2c(F)cccc2F)CC/C1=C\c1c(F)cccc1F | inactive | inactive | 
23 | O=C(/C=C/c1ccc(Cl)cc1Cl)/C=C/c1ccc(Cl)cc1Cl | inactive | inactive | 
24 | CN(C)CCCOc1ccc(/C=C2\CCC/C(=C\c3ccc(OCCCN(C)C)cc3)C2=O)cc1 |  |  | Activity [3]: Non-toxic; inhibition at 10 µM [1]: 96.9%; inhibition at 10 µM ([2]; Mus musculus, RAW264.7): 97.1%; inhibition [4]: Dose-dependent effect; inhibition [5]: Dose-dependent effect
